Experimental data as given in ChEMBL document CHEMBL1152189, “Beta-C-glycosiduronic acids and beta-C-glycosyl compounds: new PTP1B inhibitors” (Bioorg Med Chem Lett, 2008).

Assays:
[1] = molecular target: T1, Tyrosine-protein phosphatase non-receptor type 1 (Homo sapiens, UniProt P18031); assay: Inhibition of recombinant PTP1B
T1 sequence (P18031 whole entry): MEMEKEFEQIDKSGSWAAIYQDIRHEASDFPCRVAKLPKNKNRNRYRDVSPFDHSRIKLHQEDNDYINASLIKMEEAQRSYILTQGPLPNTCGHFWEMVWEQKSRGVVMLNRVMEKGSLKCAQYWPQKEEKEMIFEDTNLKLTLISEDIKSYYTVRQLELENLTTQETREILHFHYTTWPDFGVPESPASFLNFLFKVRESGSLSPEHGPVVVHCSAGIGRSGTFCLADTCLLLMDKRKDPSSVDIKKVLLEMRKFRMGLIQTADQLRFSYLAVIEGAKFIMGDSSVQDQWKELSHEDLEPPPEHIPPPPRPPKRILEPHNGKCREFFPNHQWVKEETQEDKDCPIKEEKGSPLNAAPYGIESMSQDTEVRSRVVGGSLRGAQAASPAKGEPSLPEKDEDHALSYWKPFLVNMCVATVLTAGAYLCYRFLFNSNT
Procedure, shortened: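 Recombinant enzyme, 30 nM, with 2 mM pNPP in 50 mM MOPS pH 6.5. Hydrolysis followed continuously at 405 nm for 2 min at 30 °C, and initial rate taken from early linear region. Inhibitor diluted around estimated IC50. IC50 from nonlinear fit of % inhibition vs [I] with Hill equation. Mean of three experiments, SD given.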

[2] = molecular target: T2, Tyrosine-protein phosphatase non-receptor type 1 (Homo sapiens) (UniProt P18031); assay: Inhibition of recombinant PTP1B at 20 ug/mL
T2 sequence (whole entry): T1 sequence (P18031 whole entry)
Procedure, shortened: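 pNPP hydrolysis by recombinant enzyme in 50 mM MOPS pH 6.5 with 2 mM pNPP. Read continuously at 405 nm for 2 min at 30 °C, and initial rate taken from early linear region. Inhibitor tested at 20 μg/mL. Mean of three experiments.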

SMILES	IC50 [1]	inhibition [2]
CC(=O)O[C@@H]1[C@@H](OC(C)=O)[C@H](C2=CC(=O)c3ccccc3C2=O)O[C@H](C(=O)O)[C@H]1OC(C)=O	15.9 µM	83.1%
COc1ccc(OC)c([C@@H]2O[C@H](CNC(=O)c3ccccc3)[C@@H](OC(C)=O)[C@H](OC(C)=O)[C@H]2OC(C)=O)c1		12.1%
O=C(O[C@H]1[C@@H](OC(=O)c2ccccc2)[C@@H](C(=O)O)O[C@@H](C2=CC(=O)c3ccccc3C2=O)[C@@H]1OC(=O)c1ccccc1)c1ccccc1	1.12 µM	99.5%
O=C1C=CC(=O)C([C@@H]2O[C@H](CNC(=O)c3ccccc3)[C@@H](O)[C@H](OC(=O)c3ccccc3)[C@H]2OC(=O)c2ccccc2)=C1	5.27 µM	94.1%
CC(=O)O[C@@H]1[C@@H](OC(C)=O)[C@H](C2=CC(=O)C=CC2=O)O[C@H](CNC(=O)c2ccccc2)[C@H]1OC(C)=O		26.6%
CC(=O)O[C@H]1[C@@H](OC(C)=O)[C@@H](C(=O)O)O[C@@H](C2=CC(=O)c3ccccc3C2=O)[C@@H]1OC(C)=O	16.6 µM	88.2%
CC(=O)O[C@@H]1[C@@H](OC(C)=O)[C@H](C2=CC(=O)C=CC2=O)O[C@H](C(=O)O)[C@H]1OC(C)=O	20.4 µM	84.7%
COc1ccc(OC)c([C@@H]2O[C@H](COC(C)=O)[C@H](NC(=O)c3ccccc3C(=O)O)[C@H](OC(C)=O)[C@H]2OC(C)=O)c1		49.5%
CC(=O)O[C@H]1[C@@H](OC(C)=O)[C@@H](C(=O)O)O[C@@H](C2=CC(=O)C=CC2=O)[C@@H]1OC(C)=O	27.6 µM	70.3%

Other lines, results leading:

IC50 [1]	inhibition [2]	SMILES
2.44 µM	99.7%	COc1ccc(OC)c([C@@H]2O[C@H](CNC(=O)c3ccccc3C(=O)O)[C@@H](OC(=O)c3ccccc3)[C@H](OC(=O)c3ccccc3)[C@H]2OC(=O)c2ccccc2)c1
4.13 µM	94.9%	COc1ccc(OC)c([C@@H]2O[C@H](CNC(=O)c3ccccc3)[C@@H](O)[C@H](OC(=O)c3ccccc3)[C@H]2OC(=O)c2ccccc2)c1
4.52 µM	83.4%	COc1ccc(OC)c([C@@H]2O[C@H](CNC(=O)c3ccccc3)[C@@H](OC(C)=O)[C@H](OC(=O)c3ccccc3)[C@H]2OC(=O)c2ccccc2)c1
2.36 µM	96.5%	COc1cc([C@@H]2O[C@H](CN=[N+]=[N-])[C@@H](OC(=O)c3ccccc3)[C@H](OC(=O)c3ccccc3)[C@H]2OC(=O)c2ccccc2)c(OC)c2ccccc12
0.77 µM	92.1%	COc1cc([C@@H]2O[C@H](CNC(=O)c3ccccc3C(=O)O)[C@@H](OC(=O)c3ccccc3)[C@H](OC(=O)c3ccccc3)[C@H]2OC(=O)c2ccccc2)c(OC)c2ccccc12
